{
  "source": "ChEMBL document CHEMBL4028848",
  "about": "“Discovery of N-{4-[5-(4-Fluorophenyl)-3-methyl-2-methylsulfanyl-3H-imidazol-4-yl]-pyridin-2-yl}-acetamide (CBS-3595), a Dual p38α MAPK/PDE-4 Inhibitor with Activity against TNFα-Related Diseases” (J Med Chem, 2017)",
  "key": {"[1]": {"test_system": "Liver", "experiment": "Drug metabolism in rat liver microsomes assessed as 4-(4-(4-fluorophenyl)-1-methyl-2-(methylsulfinyl)-1H-imidazol-5-yl)pyridin-2-amine formation at 10 to 100 uM", "assay_type": "ADME, microsome", "outline": "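Test compound incubated at 10, 30 and 100 μM with liver microsomes from rat, Cynomolgus monkey or human, and metabolites monitored.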"}, "[2]": {"experiment": "Tmax in cynomolgus monkey at 20 mg/kg, po measured on day 1 and 27 post dose by LC-MS/MS analysis", "assay_type": "ADME, organism-based, Macaca fascicularis", "settings": "in vivo"}, "[3]": {"experiment": "Half life in cynomolgus monkey at 20 mg/kg, po measured on day 1 and 27 post dose by LC-MS/MS analysis", "assay_type": "ADME, organism-based, Macaca fascicularis", "settings": "in vivo", "outline": "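Cynomolgus monkeys were dosed orally at 6, 12 and 20 mg/kg daily in a 4-week toxicity study. Blood was sampled from 0.5 to 24 h post dose on days 1 and 27. Individual profiles of parent and metabolite gave Tmax, Cmax, T1/2 and AUC0–24.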"}, "[4]": {"experiment": "Drug uptake in LPS-stimulated female Lewis rat serum at 10 mg/kg, po pretreated for 5 hrs followed by LPS addition measured after 1.5 hrs post dose", "assay_type": "ADME, organism-based", "settings": "read-out: Drug uptake", "outline": "(§1)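 Female Lewis rats, n = 8/group, dosed orally at 10 mg/kg at 1, 3 or 5 h before LPS challenge. Serum aliquots taken 1.5 h after LPS were used to measure drug concentration.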"}, "[5]": {"experiment": "Half life in mongrel dog at 30 mg/kg, po by LC-MS/MS analysis", "assay_type": "ADME, organism-based, Canis lupus familiaris", "settings": "in vivo", "outline": "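Oral single-dose PK; plasma concentrations of parent and metabolite measured. Dogs: blood sampled 0.25 to 24 h after dosing. Humans: healthy subjects, placebo-controlled single-blind randomized consecutive dosing, plasma sampled predose and 0.25–36 h post dose. 10 mg also given fasting and fed in crossover. Parameters derived from individual concentration–time profiles.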"}, "[6]": {"test_system": "Rattus norvegicus", "experiment": "Antiarthritic activity in Lewis rat assessed as change in paw volume at 50 mg/kg, po qd administered for 10 days", "assay_type": "functional, organism-based", "outline": "(§2)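 Collagen-induced arthritis in male Lewis rats (5–6 per group). Groups received vehicle, dexamethasone 1 mg/kg, test item 50 mg/kg once daily, or 25 mg/kg twice daily for 10 days. Body weight, arthritic score and paw volume were monitored, and serum COMP was measured at the end.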"}, "[7]": {"experiment": "Tmax in Beagle dog at 40 mg/kg, po by LC-MS/MS analysis", "assay_type": "ADME, organism-based, Canis lupus familiaris", "settings": "in vivo"}, "[8]": {"test_system": "Rattus norvegicus", "experiment": "Toxicity in Sprague-Dawley rat assessed as mortality at 2000 mg/kg, po administered via gavage after 14 days", "assay_type": "organism-based", "settings": "in vivo, 336 h"}, "[9]": {"experiment": "Cmax in Beagle dog at 40 mg/kg, po by LC-MS/MS analysis", "assay_type": "ADME, organism-based, Canis lupus familiaris", "design": "dose 40 mg/kg, route oral", "settings": "in vivo", "outline": "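Toxicokinetics from a maximum-tolerated-dose study in four Beagle dogs given 40 mg/kg orally. Plasma levels of both parent and its predominant metabolite were monitored.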"}, "[10]": {"experiment": "Drug uptake in LPS-stimulated female Lewis rat serum at 10 mg/kg, po pretreated for 1 hrs followed by LPS addition measured after 1.5 hrs post dose", "assay_type": "ADME, organism-based", "settings": "read-out: Drug uptake", "outline": "as §1"}, "[11]": {"test_system": "Rattus norvegicus", "experiment": "Toxicity in single po dosed rat assessed as increase in peak inspiratory flow at 100 to 300 mg/kg, po administered as single dose", "assay_type": "organism-based", "settings": "in vivo"}, "[12]": {"experiment": "AUC (0 to t) in cynomolgus monkey at 20 mg/kg, po measured on day 1 and 27 post dose by LC-MS/MS analysis", "assay_type": "ADME, organism-based, Macaca fascicularis", "settings": "in vivo", "outline": "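Within a 4-week oral toxicity study, Cynomolgus monkeys received 6, 12 or 20 mg/kg daily. Blood was sampled from 0.5 to 24 h post dose on days 1 and 27. Tmax, Cmax, T1/2 and AUC0–24 came from individual profiles of parent and metabolite.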"}, "[13]": {"test_system": "Rattus norvegicus", "experiment": "Toxicity in Sprague-Dawley rat assessed as increase in abdomen size at 150 mg/kg, po administered via gavage for daily 28 days followed by 2 weeks off without dosing", "assay_type": "organism-based", "settings": "in vivo"}, "[14]": {"test_system": "Rattus norvegicus", "experiment": "Antiarthritic activity in Lewis rat assessed as collagen oligomeric matrix protein level in serum at 50 mg/kg, po qd administered for 10 days (Rbv = 0.17 +/- 0.02 U/l)", "assay_type": "functional", "outline": "as §2"}},
  "note": "Calls of active or inactive are those of the source. The calls are words filed in the database; no cut-off is given here.",
  "data": [
    {"compound": "CC(=O)Nc1cc(-c2c(-c3ccc(F)cc3)nc([S+](C)[O-])n2C)ccn1", "note": "(centres undefined)", "values": [
      {"measurement": "Drug metabolism", "setting": "[1]", "value": "Metabolite_Detected"},
      {"measurement": "Tmax", "setting": "[2]", "value": 4, "unit": "h"},
      {"measurement": "half-life", "setting": "[3]", "value": 4.8, "unit": "h"},
      {"measurement": "concentration at 1.5 h", "setting": "[4]", "value": 871, "unit": "ng/mL"},
      {"measurement": "half-life", "setting": "[5]", "value": 3.85, "unit": "h"},
      {"measurement": "Activity", "setting": "[6]", "value": "inactive"},
      {"measurement": "Tmax", "setting": "[7]", "value": 1.5, "unit": "h"},
      {"measurement": "Activity", "setting": "[8]", "value": "Non-Toxic"},
      {"measurement": "Cmax", "setting": "[9]", "value": 15.6, "unit": "µM"},
      {"measurement": "concentration at 1.5 h", "setting": "[10]", "value": 237, "unit": "ng/mL"},
      {"measurement": "Activity", "setting": "[11]", "value": "Toxic"},
      {"measurement": "AUC(0-t)", "setting": "[12]", "value": 79.6, "unit": "µM·h"},
      {"measurement": "Activity", "setting": "[13]", "value": "Toxic"},
      {"measurement": "Activity", "setting": "[14]", "value": 0.08, "unit": "U/L"}
    ]}
  ]
}
